In ChEMBL document CHEMBL4406851, “Design, synthesis and biological evaluation of cinnamic acid derivatives with synergetic neuroprotection and angiogenesis effect” (Eur J Med Chem, 2019):

How the values were obtained:
SH-SY5Y = assay: Neuroprotective activity against H2O2-induced cell damage in human SH-SY5Y cells assessed as increase in cell viability preincubated for 24 hrs followed by H2O2 addition and measured after 4 hrs by MTT assay; format: functional, cell-based
Method in brief: (§1)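 Cells at 3.5×10^4 cells/mL in 96-well plates were grown 24 h (37 °C, 5% CO2). Test agent was added at five concentrations for 24 h, then H2O2 (4.8 mM stock) to model and drug wells. After PBS washes, MTT (5 mg/mL) was added for 4 h, formazan was dissolved in DMSO and OD was read at 550 nm. Proliferation rate = (drug − injury OD)/(control − injury OD). EC50 came from a formula using maximum concentration and summed, maximal and minimal rates.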

[1] = Neuroprotective activity against H2O2-induced cell damage in human HBMEC2 cells assessed as increase in cell viability preincubated for 24 hrs followed by H2O2 addition and measured after 4 hrs by MTT assay; format: functional, cell-based; conditions: HBMEC-2; method in brief: as §1

Compound | EC50 (SH-SY5Y) [µM] | EC50 [1] [µM]
COc1cc(CNC(=O)/C=C/c2ccc(OC)c(OC)c2)ccc1O | 11 | 8.85
COc1cc(CNC(=O)/C=C/c2ccc(OCc3nc(C)c(C)nc3C)cc2)ccc1O | 5.37 | 12.5
COc1cc(CNC(=O)/C=C/c2ccccc2O)ccc1OCc1nc(C)c(C)nc1C | 5.3 | 6.07
COc1cc(CNC(=O)/C=C/c2ccccc2)ccc1OCc1nc(C)c(C)nc1C | 7.31 | 4.99
COc1cc(CNC(=O)/C=C/c2ccccc2OCc2nc(C)c(C)nc2C)ccc1O | 12 | 6.65
COc1cc(CNC(=O)/C=C/c2ccc(OC)c(OC)c2OC)ccc1O | 7.45 | 4.82
COc1cc(/C=C/C(=O)NCc2ccc(OCc3nc(C)c(C)nc3C)c(OC)c2)cc(OC)c1 | 8.66 | 12.9
COc1ccc(/C=C/C(=O)NCc2ccc(OCc3nc(C)c(C)nc3C)c(OC)c2)cc1OC | 4.47 | 15.8
COc1cc(CNC(=O)/C=C/c2ccc(O)cc2)ccc1OCc1nc(C)c(C)nc1C | 3.74 | 6.23
COc1ccc(/C=C/C(=O)NCc2ccc(O)c(OC)c2)cc1O | 7.85 | 11.8
COc1cc(CNC(=O)/C=C/c2cccc(O)c2)ccc1OCc1nc(C)c(C)nc1C | 3.68 | 6.17
CC1=NN(c2ccccc2)C(=O)C1 [EDARAVONE] | 3.75 | 4.61
COc1cc(CNC(=O)/C=C/c2ccccc2OC)ccc1O | 5.98 | 6.48
COc1cc(/C=C/C(=O)NCc2ccc(OCc3nc(C)c(C)nc3C)c(OC)c2)ccc1O | 13.4 | 5.81
COc1cccc(/C=C/C(=O)NCc2ccc(O)c(OC)c2)c1 | 5.24 | 7.11
COc1cc(CNC(=O)/C=C/c2ccc(OC)c(OC)c2OC)ccc1OCc1nc(C)c(C)nc1C | 3.84 | 18.1
COc1ccc(OC)c(/C=C/C(=O)NCc2ccc(OCc3nc(C)c(C)nc3C)c(OC)c2)c1 | 11 | 11.8
COc1cc(/C=C/C(=O)NCc2ccc(OCc3nc(C)c(C)nc3C)c(OC)c2)ccc1OCc1nc(C)c(C)nc1C | 11.1 | 14.5
COc1cc(CNC(=O)/C=C/c2ccc(O)cc2)ccc1O | 6 | 8.04
COc1ccc(OC)c(/C=C/C(=O)NCc2ccc(O)c(OC)c2)c1 | 9.5 | 10.5
COc1cc(CNC(=O)/C=C/c2cc(OC)c(OC)c(OC)c2)ccc1OCc1nc(C)c(C)nc1C | 11.5 | 3.55
COc1cc(CNC(=O)/C=C/c2ccc(OC)c(OCc3nc(C)c(C)nc3C)c2)ccc1OCc1nc(C)c(C)nc1C | 11.6 | 14.6

Compound | EC50 (SH-SY5Y) [µM] | EC50 [1] [µM]
COc1cc(CNC(=O)/C=C/c2ccc(OC)c(OCc3nc(C)c(C)nc3C)c2)ccc1O | 9.25 | 9.3
COc1cc(CNC(=O)/C=C/c2ccccc2OCc2nc(C)c(C)nc2C)ccc1OCc1nc(C)c(C)nc1C | 6.28 | 15.1
COc1cc(CNC(=O)/C=C/c2ccc(OCc3nc(C)c(C)nc3C)cc2)ccc1OCc1nc(C)c(C)nc1C | 7.77 | 21.4
COc1cc(CNC(=O)/C=C/c2ccc(OCc3nc(C)c(C)nc3C)c(OC)c2)ccc1O | 10.2 | 11.6
COc1cc(CNC(=O)/C=C/c2cccc(OCc3nc(C)c(C)nc3C)c2)ccc1OCc1nc(C)c(C)nc1C | 8.7 | 12.8
COc1cc(OC)c(OC)cc1/C=C/C(=O)NCc1ccc(OCc2nc(C)c(C)nc2C)c(OC)c1 | 3.62 | 12.5
COc1ccc(/C=C/C(=O)NCc2ccc(OCc3nc(C)c(C)nc3C)c(OC)c2)cc1 | 5.05 | 6.56
COc1cc(CNC(=O)CCCC/C=C/C(C)C)ccc1O [CAPSAICIN] | 14 | 16.4
COc1ccccc1/C=C/C(=O)NCc1ccc(OCc2nc(C)c(C)nc2C)c(OC)c1 | 7.15 | 12
COc1cc(CNC(=O)/C=C/c2cccc(OCc3nc(C)c(C)nc3C)c2)ccc1O | 8.09 | 10.6
COc1cc(CNC(=O)/C=C/c2cc(OC)c(OC)c(OC)c2)ccc1O | 5.91 | 2.59
COc1cc(CNC(=O)/C=C/c2ccccc2)ccc1O | 3.66 | 9.8
COc1cc(CNC(=O)/C=C/c2cccc(OC)c2OC)ccc1OCc1nc(C)c(C)nc1C | 7.15 | 6.31
COc1cccc(/C=C/C(=O)NCc2ccc(OCc3nc(C)c(C)nc3C)c(OC)c2)c1 | 4.32 | 9.87
COc1cc(CNC(=O)/C=C/c2cccc(O)c2)ccc1O | 8.62 | 5.75
Cc1nc(C)c(C)nc1C [LIGUSTRAZINE] | 17.6 | 15.2
COc1ccc(/C=C/C(=O)NCc2ccc(OCc3nc(C)c(C)nc3C)c(OC)c2)cc1O | 8.56 | 13.5
COc1cc(CNC(=O)/C=C/c2cccc(OC)c2OC)ccc1O | 5.49 | 13.1
COc1cc(CNC(=O)/C=C/c2ccccc2O)ccc1O | 9.76 | 7.46
COc1ccc(/C=C/C(=O)NCc2ccc(O)c(OC)c2)cc1 | 11.4 | 10.4
COc1cc(/C=C/C(=O)NCc2ccc(O)c(OC)c2)ccc1O | 9.3 | 6.34
COc1cc(/C=C/C(=O)NCc2ccc(O)c(OC)c2)cc(OC)c1 | 4.86 | 7.81
